Several values for one entry are separate records, joined by “and”; a condition that tells them apart may be missing. Equal entries are not always repeated.
Experiments:
Rattus norvegicus [1] = assay: Percent increase in liver weight in rats when administered perorally; format: functional
Rattus norvegicus [2] = assay: Percent change in total cholesterol concentration in serum from hypercholesterolemic rats at dose 50 mg/kg (po); format: functional
Rattus norvegicus [3] = assay: Percent change in high density lipoproteins cholesterol concentration in serum from hypercholesterolemic rats at dose 50 mg/kg (po); format: functional
Outline: (§1)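 Rats were fed 1.5% cholesterol/0.5% cholic acid diet for 7 days, with compounds given by gavage over the last 4 days as a 0.5% Methocel suspension (0.5 mL/100 g). Rats were fasted overnight, killed on day 8 and bled under light CO₂ anesthesia. HDL was isolated by heparin-MnCl₂ precipitation (8000 rpm, 15 min, 4 °C). Total and HDL cholesterol were measured enzymatically-colorimetrically; % change vs control.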

Rattus norvegicus [4] = assay: Compound was tested for its activity in diet-induced Hypercholesterolemic rats at dose 50 mg/kg after peroral administration carnitine acetyl transferase activity(per mg) of protein; format: functional; settings: route oral
Rattus norvegicus [5] = assay: Compound was tested for its activity in diet-induced Hypercholesterolemic rats at dose 50 mg/kg after peroral administration palmitoyl-CoA oxidation activity(per mg) of protein; format: functional; settings: route oral
Rattus norvegicus [6] = assay: Compound was tested for Hepatic peroxisomal proliferation effect in male rats treated for 7 days at dose 50 mg/kg protein; format: functional
Rattus norvegicus [7] = assay: Compound was tested for Hepatic peroxisomal proliferation effect in male rats treated for 7 days at dose 50 mg/kg concentration of hepatic proteins(mg/g) in liver; format: functional, organism-based; design: dose 50 mg/kg
[8] = Compound was tested for Hepatic peroxisomal proliferation effect in male rats treated for 7 days at dose 50 mg/kg ratio of % liver weight to % body weight; format: functional
Rattus norvegicus [9] = assay: Percent change in total cholesterol concentration in serum from hypercholesterolemic rats at dose 35 mg/kg (po); format: functional
Rattus norvegicus [10] = assay: Percent change in high density lipoproteins cholesterol concentration in serum from hypercholesterolemic rats at dose 35 mg/kg (po); format: functional; outline: as §1
Rattus norvegicus [11] = assay: Percent change in total cholesterol concentration in serum from hypercholesterolemic rats at dose 45 mg/kg (po); format: functional
Rattus norvegicus [12] = assay: Percent change in total cholesterol concentration in serum from hypercholesterolemic rats at dose 23 mg/kg (po); format: functional; outline: as §1
Rattus norvegicus [13] = assay: Percent change in high density lipoproteins cholesterol concentration in serum from hypercholesterolemic rats at dose 23 mg/kg (po); format: functional; outline: as §1
Rattus norvegicus [14] = assay: Percent change in high density lipoproteins cholesterol concentration in serum from hypercholesterolemic rats at dose 45 mg/kg (po); format: functional; outline: as §1
Rattus norvegicus [15] = assay: Percent increase in liver weight in rats when a 50 mg/Kg dose was administered; format: functional
Rattus norvegicus [16] = species on record: Rattus norvegicus; assay: Compound was tested in vitro for inhibition of Cholesterol biosynthesis in rat liver slices, % inhibition of [14C]acetate incorporation in neutral lipids at 2 e10-4 concentration; format: functional
Outline: (§2)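 Liver slices (250 mg) from fed male rats were incubated in Krebs-Ringer bicarbonate, pH 7.4, with 4 mM [2-¹⁴C]acetate under 95% O₂-5% CO₂. Compounds were tested at a final 2 × 10⁻⁴ M, or 5 × 10⁻⁵ M for one compound. ¹⁴C incorporation into cholesterol and into petroleum-ether-soluble nonsaponifiable neutral lipids gave % inhibition; mean of four determinations.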

Rattus norvegicus [17] = species on record: Rattus norvegicus; assay: Compound was tested in vitro for inhibition of Cholesterol biosynthesis in rat liver slices, % inhibition of [14C]-acetate incorporation in cholesterol at 2 e10-4 concentration; format: functional; outline: as §2
[18] = Percent change in high density lipoprotein cholesterol
Rattus norvegicus [19] = assay: Percent change in triglyceride concentration in serum from normocholesterolemic rats at dose 50 mg/kg (po)
Rattus norvegicus [20] = assay: Percent change in low density lipoproteins cholesterol concentration in serum from normocholesterolemic rats at dose 50 mg/kg (po)

| Compound | Change (Rattus norvegicus [1]) [%] | Change (Rattus norvegicus [2]) [%] | Change (Rattus norvegicus [3]) [%] | further results |
| --- | --- | --- | --- | --- |
| CC(C)(C)c1cc(Br)c2c(c1)C(=O)C(n1ccnc1)CO2 (stereo not drawn) | 15 | -12 | 57 | – |
| CC1Cc2ccccc2C(=O)C1n1ccnc1 (stereo not drawn) | 26 | -54 | 102 | – |
| COc1cc(Br)c2c(c1)C(=O)C(n1ccnc1)CO2 (stereo not drawn) | 6 | 14 | 64 | – |
| CCC1(c2ccccc2)C(=O)NC(=O)NC1=O [PHENOBARBITAL] | – | – | – | Activity (Rattus norvegicus [4]): 4.2; Activity (Rattus norvegicus [5]): 1.15; Activity (Rattus norvegicus [6]): 1.92; Concentration (Rattus norvegicus [7]): 40.6; Ratio [8]: 4.32% |
| O=C1c2ccc(-c3ccccc3)cc2OCC1n1ccnc1 (stereo not drawn) | 22 | -48 | 118 | – |
| CCCc1cc2c(cc1OC)OC(C)C(n1ccnc1)C2=O (stereo not drawn) | 24 | – | – | Change (Rattus norvegicus [9]): -57%; Change (Rattus norvegicus [10]): 152% |
| CC(C)(C)c1cc2c(cc1O)OCC(n1ccnc1)C2=O (stereo not drawn) | 11 | -55 | 97 | – |
| O=C1c2cc(Br)ccc2OCC1n1ccnc1 (stereo not drawn) | 23 | -50 | 144 | – |
| Cc1nccn1C1COc2ccc(Cl)cc2C1=O (stereo not drawn) | 14 | 39 | 23 | – |
| Cc1cc(Br)c2c(c1)C(=O)C(n1ccnc1)CO2 (stereo not drawn) | 7 | – | 21 | Change (Rattus norvegicus [11]): -15% |
| O=C1c2ccccc2OC(c2ccccc2)C1n1ccnc1 (stereo not drawn) | 5 | 27 | -3 | – |
| O=C1c2cc(-c3ccccc3)ccc2CCC1n1ccnc1 (stereo not drawn) | 2 | – | – | Change (Rattus norvegicus [12]): 4%; Change (Rattus norvegicus [13]): 8% |
| O=C1c2cc([N+](=O)[O-])ccc2CCC1n1ccnc1 (stereo not drawn) | 5 | -16 | 23 | – |
| O=C1c2ccc(O)cc2CCC1n1ccnc1 (stereo not drawn) | -3 | 30 | 12 | – |
| CCCC1Oc2ccccc2C(=O)C1n1ccnc1 (stereo not drawn) | 20 | – | – | Change (Rattus norvegicus [11]): -4%; Change (Rattus norvegicus [14]): 53% |
| CC1Oc2cc(O)ccc2C(=O)C1n1ccnc1 (stereo not drawn) | 3 | -22 | 2 | – |
| COC1c2cc(Cl)ccc2OCC1n1ccnc1 (racemic) | 15 | 8 | -7 | – |
| O=C1c2cc(O)ccc2OCC1n1ccnc1 (stereo not drawn) | 3 | 9 | -4 | – |
| OC1c2cc(Cl)ccc2OCC1n1ccnc1 (stereo in doubt; 40) | 24 | – | – | Change (Rattus norvegicus [15]): 24%; Change (Rattus norvegicus [2]; 50 mg/kg): -42% and -19%; Inhibition (Rattus norvegicus [16]): 0%; Inhibition (Rattus norvegicus [17]): 0%; Percent change in HDL cholesterol [18]: 123; Change (Rattus norvegicus [19]): -36%; Change (Rattus norvegicus [20]): -50% |
| COc1ccc2c(c1)C(=O)C(n1ccnc1)CO2 (stereo not drawn) | 20 | -21 | 88 | – |
| O=C1c2ccccc2OC(c2cccnc2)C1n1ccnc1 (stereo not drawn) | 4 | -4 | 12 | – |
| CC1Oc2c(Br)cc(C(=O)O)cc2C(=O)C1n1ccnc1 (stereo not drawn) | 4 | -23 | -11 | – |
